# Source: PubChem BioAssay
# This is a sample that favours compounds with a hit; in the whole collection about 2.2% have one here.
# miR-122 sensor = inhibitors of miR-122 in Huh7 cells. Huh7 miR-122 Renilla luciferase sensor, 48 h; neutral wells = 0, positive control = 100. activation (reporter increase), % at 12.5 µM. 340,000 tested, 0.3% active;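 active = mean replicate activation score at least 90 and every replicate individually at or above 90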;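 also: higher luciferase means less miR-122 activity so hits act as miR-122 inhibitors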
# Jurkat NFkB inh = lowers PMA/ionomycin-induced NF-kB signal in Jurkat cells. 330,000 tested, 0.53% active. PMA/ionomycin-induced NF-kB luciferase reporter, luminescence. inhibition, % at 4 µM; in the data active = inhibition above about 50%
# NR2E3 ag-1 = NR2E3 (human) agonism; Q9Y5X4; GST-NR2E3/biotin-RetCOR TR-FRET, 1536-well; inhibition of corepressor binding, % at 4.78 µM; 320,000 tested, 0.12% active; AID 2300;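 active = percent inhibition above the cutoff of mean plus 3 SD of all tested compounds, set per screening campaign, cut at about 20% in these data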;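 also: 0% = DMSO wells and 100% = biotin wells as full block of FRET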
# Target sequence (Q9Y5X4 whole entry, looked up): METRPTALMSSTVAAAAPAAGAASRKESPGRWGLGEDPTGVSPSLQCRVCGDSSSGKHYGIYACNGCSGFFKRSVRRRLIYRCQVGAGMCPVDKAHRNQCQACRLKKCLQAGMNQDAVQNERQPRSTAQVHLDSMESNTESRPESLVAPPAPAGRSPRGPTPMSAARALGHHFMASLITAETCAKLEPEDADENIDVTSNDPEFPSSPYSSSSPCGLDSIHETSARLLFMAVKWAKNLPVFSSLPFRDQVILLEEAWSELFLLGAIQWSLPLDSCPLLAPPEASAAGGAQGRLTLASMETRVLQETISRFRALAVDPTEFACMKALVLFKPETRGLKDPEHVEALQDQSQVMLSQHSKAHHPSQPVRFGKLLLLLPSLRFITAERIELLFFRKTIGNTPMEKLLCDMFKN
#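 Material – GST-tagged NR2E3 plus biotinylated RetCOR corepressor · Quantity – NR2E3 fusion 1.35 nM · Times – 5 h incubation at 4 °C · Medium – pH 7.5 Tris-based buffer · Technique – TR-FRET, Eu(K)-anti-GST donor, streptavidin-D2 acceptor, ex 340, em 617/671 nm · Benchmarks – high control biotin, low control 0.6% DMSO · Format – 1536-well plates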
# FGF22 binding = binders of recombinant human FGF22 by thermal shift | 340,000 tested, 1.5% active | activity (Tm shift, normalised), % at 9.99 µM | Q9HCT0 | SYPRO orange fluorescence; percent of sucrose octasulfate shift, DMSO zero;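 active = mean Tm shift, scaled 0 neutral to 100 positive control, at about 1.3% or above, every replicate too, limit read from the data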
# Target sequence (Q9HCT0 whole entry, looked up): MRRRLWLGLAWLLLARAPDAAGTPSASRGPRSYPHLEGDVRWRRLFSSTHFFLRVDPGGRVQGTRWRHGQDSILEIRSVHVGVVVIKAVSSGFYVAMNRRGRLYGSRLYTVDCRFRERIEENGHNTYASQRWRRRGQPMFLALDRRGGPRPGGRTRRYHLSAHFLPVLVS
# 697 NFkB inh = lowers PMA/ionomycin-induced NF-kB signal in 697 B cells | 697 B-cell NF-kB luciferase reporter, 16 h | inhibition, % at 4 µM | 330,000 tested, 0.33% active; in the data active = inhibition above about 35%
# NR2E3 ag-2 = agonists of human NR2E3 nuclear receptor; inhibition of corepressor binding, % at 3.98 µM; 360,000 tested, 0.35% active; CHO-S Gal4-NCOR/VP16-NR2E3 two-hybrid, luciferase; AID 602229;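 active = inhibition above the mean of all tested compounds plus 3 SD, cut at about 70% in these data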;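 also: 0% = DMSO with NR2E3 transfected cells and 100% = cells lacking NR2E3 construct; higher means lower luciferase signal from less NR2E3 corepressor binding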
# * marks the source's active call; other numbers are inactive results; ? = inconclusive; / = no result shown; [ ] = remark or other dose.
SMILES,miR-122 sensor,Jurkat NFkB inh,NR2E3 ag-1,FGF22 binding,697 NFkB inh,NR2E3 ag-2
N#CC1c2ccccc2-c2ccccc2N1C(=O)c1ccccc1 (configuration not stated),98.2*,/,/,-0.2,/,-66.1
CN(CC(=O)O)Cc1oc(CO)cc(=O)c1O,1.7,/,/,43.6*,/,13.8
O=C(N/N=C/c1cc([N+](=O)[O-])ccc1Cl)c1cnccn1,-3.4,30.2,0.7,42.9*,9.4,-3.2
C[C@@H]1CN([C@H](C)CO)C(=O)c2cc(N(C)C)ccc2O[C@H]1CN(C)Cc1ccc(C(=O)Nc2ccccc2N)cc1,111.7*[16.7 µM],/,/,-0.2,/,/
CC(C)c1nnc(SCC(=O)NCc2ccc3c(c2)OCO3)n1C,/,-4.5,-0.8,/,-3.3,-12.4
Cc1noc(C)c1NC(=O)N(C)C[C@H]1OCCCC[C@@H](C)Oc2ccc(NS(=O)(=O)c3cccs3)cc2C(=O)N([C@@H](C)CO)C[C@@H]1C,6.2[16.7 µM],/,/,0.9,/,/
CCOC(=O)C1(CCc2ccccc2)CCN(C(=O)CCc2cnccn2)CC1,-1.2,-2.4,-1.4,0.1,-16.9,-13.8
OC(c1ccc(Cl)c(F)c1)c1ncc(-c2ccccc2F)[nH]1 (configuration not stated),?,/,/,0.0,/,-16.2
Cc1ccc(S(=O)(=O)N(C)C[C@H]2OCCCC[C@H](C)Oc3ccc(NC(=O)C4CCCCC4)cc3C(=O)N([C@H](C)CO)C[C@H]2C)cc1,-5.0[16.7 µM],/,/,-0.4,/,/
COc1ccc(NC(C)=O)cc1S(=O)(=O)Nc1ccccc1C(=O)NCCc1ccccc1,/,-63.8,-0.1,-0.4,-61.1,-75.8
C[C@H]1CN([C@@H](C)CO)C(=O)c2cccc(NC(=O)Nc3ccccc3)c2O[C@@H]1CN(C)Cc1ccc(C(=O)Nc2ccccc2N)cc1,152.9*[16.7 µM],/,/,-0.2,/,/
Cc1ccc(CNC(=O)COC(=O)c2cccnc2Cl)cc1,3.0,1.8,/,43.3*,1.2,10.1
COc1ccccc1OCCOc1ccc(/C=C2/C(=N)N3OC(C)=CC3=NC2=O)cc1OC,-4.0,-13.5,0.0,/,-4.1,-20.7
CN1CCN(c2ccc(CNC(=O)C3Cc4c(-c5ccc(Cl)cc5)ccnc4O3)cc2)CC1 (configuration not stated),/,/,/,43.0*,/,31.5
COc1ccc(C(=O)/C=C/c2ccc(O)cc2)cc1,1.6,1.6,2.5,2.7*,-18.2,-25.0
COc1ccc([N+](=O)[O-])cc1/C=N/NC(=O)Cc1ccccc1,/,5.1,2.2,43.8*,7.7,20.2
NCC1C2CCC(O2)C1CO (configuration not stated),/,/,/,44.6*,/,-7.1
O=S(=O)(NCC[C@@H]1CC[C@@H](NS(=O)(=O)c2ccccc2Cl)[C@H](CO)O1)c1ccc(F)cc1,/,/,/,-0.4,/,/
COc1cccc(NC(=O)N(C)C[C@@H]2Oc3cc(-c4ccccc4OC)ccc3S(=O)(=O)N([C@@H](C)CO)C[C@@H]2C)c1,-14.5[16.7 µM],/,/,0.5,/,/
CN(C)/C=N/c1nc2ncc(-c3ccc(Cl)cc3)c(/N=C/N(C)C)n2n1,2.7,10.7,1.8,43.1*,18.0,-0.9
Cc1nn(-c2ccccc2)c(Cl)c1/C=C1\SC(=S)NC1=O,/,-1.0,-0.3,/,-5.0,10.5
Cc1ccc(O)c(N=Cc2cc(Cc3ccccc3)cc([N+](=O)[O-])c2O)c1,/,-2.2,/,43.3*,-23.1,-14.2
CC1(C(=O)NCCCN2CCOCC2)Oc2cccnc2NC1=O (configuration not stated),-5.1,-2.7,-0.8,43.3*,8.0,-3.4
C/C=C/c1ccc([C@H]2[C@H]3CN(C(=O)Nc4ccc(F)cc4)CC(=O)N3[C@H]2CO)cc1,/,/,/,-0.2,/,/
COc1ccccc1-c1ccc2c(c1)O[C@@H](CN(C)C(=O)Nc1ccccc1)[C@@H](C)CN([C@@H](C)CO)S2(=O)=O,-1.2[16.7 µM],/,/,0.0,/,/
SMILES,miR-122 sensor,Jurkat NFkB inh,NR2E3 ag-1,FGF22 binding,697 NFkB inh,NR2E3 ag-2
CC(NC(=O)C(c1ccccc1)c1ccccc1)C(=O)N1CCCCC1 (configuration not stated),/,11.5,-3.8,43.1*,8.9,3.2
COc1ccc(CCNC(=O)COC(=O)/C=C/c2cccs2)cc1,/,-30.3,-0.1,42.9*,3.3,-1.3
Cc1noc(C)c1NC(=O)Nc1cccc2c1O[C@@H](CN(C)Cc1ccc(Cl)c(Cl)c1)[C@@H](C)CN([C@H](C)CO)C2=O,114.1*[16.7 µM],/,/,/,/,/
COc1ccc(N2CC(C(=O)N/N=C/c3c[nH]c4ccccc34)CC2=O)cc1 (configuration not stated),/,-2.7,-1.8,43.6*,-9.2,-4.7
COc1ccc(CN(C)C[C@H]2Oc3ccc(NC(=O)C4CCCCC4)cc3CC(=O)N([C@H](C)CO)C[C@H]2C)cc1,-2.3[16.7 µM],/,/,0.4,/,/
CO[C@@H]1CN(C)C(=O)c2cc(NC(C)=O)ccc2OC[C@@H](C)N(S(C)(=O)=O)C[C@@H]1C,/,/,/,-0.2,/,/
CN(C)c1ccc(/C=C/C(=O)c2ccc(O)cc2)cc1,21.6,/,/,0.9,/,-105.4
CCS(=O)(=O)c1nc(S(=O)(=O)c2ccc(Cl)cc2)c(NCc2ccccn2)s1,8.8,-0.7,1.1,43.6*,11.4,-6.0
CCCNC(=O)N(C)C[C@H]1Oc2cc(C3=CCCC3)ccc2S(=O)(=O)N([C@H](C)CO)C[C@@H]1C,/,/,/,0.1,/,/
CC(C)OC(=O)CSc1nc2cc3c(cc2cc1C#N)OCO3,2.6,-148.0,-0.5,/,-45.1,-20.8
O=C(CN1CCOCC1)NCC[C@@H]1CC[C@@H](NC(=O)c2ccccc2F)[C@H](CO)O1,/,/,/,-0.2,/,/
COc1ccc(S(=O)(=O)Nc2ccc3c(c2)C(=O)N([C@@H](C)CO)C[C@@H](C)[C@H](CN(C)Cc2ccc4c(c2)OCO4)OCCCC[C@H](C)O3)cc1,-12.2[16.7 µM],/,/,1.3*,/,/
COc1ccc(CN(C)C[C@H]2Oc3ccc(NC(=O)Nc4ccccc4)cc3CC(=O)N([C@H](C)CO)C[C@H]2C)cc1,3.8[16.7 µM],/,/,0.0,/,/
Oc1cccc(Nc2nc(-c3ccccc3Cl)nc3ccccc23)c1,/,-1.6,-2.2,1.6*,9.4,-21.8
COc1cc(C(=O)N2CCN(c3ccccc3)CC2)c([N+](=O)[O-])cc1OC,/,4.1,-1.7,43.5*,16.6,-17.7
